Data set [1] has as its system Aorta. In words: Vasodilatory activity in Wistar rat endothelium-denuded thoracic aortic ring assessed as inhibition of phenylephrine-induced contraction […]. Format: functional, tissue-based. The procedure, abridged: (§1)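 Endothelium-denuded rat aorta strips are precontracted with phenylephrine. At the plateau, cumulative concentrations of test agent in DMSO are added. Relaxation is recorded isometrically and reported as EC50 ± SEM (μM). In a separate series, 1 μM ODQ is added 5 min before contraction, giving at least 30 min of preincubation before the vasodilator. At least five experiments.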

Data set [2] concerns Aorta. The data set is described as follows: Vasodilatory activity in Wistar rat endothelium-denuded thoracic aortic ring assessed as inhibition of phenylephrine-induced contraction preincubated for […] in presence of 1 uM 1H-[1,2,4]oxadiazolo[4,3-a]quinoxalin-1-one. The class given is functional, tissue-based. The procedure, abridged: as §1
A further data set relates to Serum. In words: Metabolic stability in human serum assessed as maximal amount of aspirin released at 250 uM by RP-HPLC analysis. The class given is ADME, cell-free.
The nature of data set [3]: Chemical stability in acidic medium at pH 1 assessed as unchanged drug level at 0.5 mM after 3 hrs by RP-HPLC analysis. Format: physicochemical. Particulars: read-out: Stability. The procedure, abridged:
(§2)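 A 0.5 mM acetonitrile solution (2 mL) is diluted to 10 mL with HCl (pH 1.0) or 50 mM phosphate buffer (pH 7.4) and held at 37 ± 0.5 °C. Aliquots are taken over time for RP-HPLC (C18 column, acetonitrile/water gradient with 0.1% TFA). Performed in triplicate.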

Data set [4] is described as follows: Antiaggregatory activity in human platelet rich plasma assessed as inhibition of collagen-induced platelet aggregation at 300 uM preincubated 10 mins before collagen challenge. Format: functional. In short, it runs like this:
(§3)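 Platelet-rich plasma from citrated blood spun at 210g for 20 min. Compound in 0.5% DMSO vehicle preincubated 10 min, then submaximal collagen (0.8–1.5 μg/mL). Light-transmission aggregometry with stirring at 1000 rpm, 37 °C, recorded for 10 min. Read-out is % inhibition versus vehicle control; IC50 by nonlinear regression, else % inhibition at 300 μM top concentration. At least five experiments.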

A short description of data set [5]: Metabolic stability in human serum assessed as half life at 250 uM by RP-HPLC analysis. The class given is ADME, cell-free.
Another data set relates to Platelet. The data set is described as follows: Antiaggregatory activity in human platelet rich plasma assessed as inhibition of collagen-induced platelet aggregation preincubated 10 mins before collagen challenge. Format: functional. In short, it runs like this:
as §3

Data set [6] in a line: Chemical stability in phosphate buffer at pH 7.4 assessed as unchanged drug level at 0.5 mM after 3 hrs by RP-HPLC analysis. The class given is physicochemical. Particulars: read-out: Stability. The procedure, abridged:
as §2

Data set [7] has as its system Aorta. In words: Vasodilatory activity in Wistar rat endothelium-denuded thoracic aortic ring assessed as inhibition of phenylephrine-induced contraction at 30 uM preincubated for 30 mins before phenylephrine addition in presence of 1 uM 1H-[1,2,4]oxadiazolo[4,3-a]quinoxalin-1-one. The class given is functional. On the set-up: scale not given: the % may be the effect or the level left.

A value given as a limit tells only on which side of the number the result lay.

Consider `O=C(O)c1ccc(SCCCO[N+](=O)[O-])cc1`, for which, in the data set on Aorta [1], the Activity entry is “Dose-dependent effect” and the EC50 (as a rule, the concentration that produces a half-maximal response) worked out at 270 nM. Besides, the EC50 in the data set with Aorta [2] was 53000 nM.
On to `O=C(O)c1ccc(OCCCO[N+](=O)[O-])cc1`, for which, in the data set with Aorta [1], the Activity result was “Dose-dependent effect” and the EC50 turned out to be 620 nM. For the same compound, the EC50 in the data set with Aorta [2] worked out at 66000 nM.
As for `CC(=O)Oc1ccccc1C(=O)OCOC(=O)CCCCCO[N+](=O)[O-]`, the Activity with Serum is 10.1%; with Aorta [1], “Dose-dependent effect”; with Platelet, “Dose-dependent effect”; with Aorta [7], under 50%. Moreover, the remaining at 3 h, 500 µM in data set [3] and in data set [6] was 99% each time. In addition, the inhibition (usually the percentage by which the read-out fell short of the control) at 300 µM in data set [4] was found to be 17%. Further, in the data set on Aorta [1], the EC50 was determined as 1200 nM. The half-life (usually the time needed for the level to fall by half in the phase considered) at 250 µM in [5] is under 1 min.
For `CC(=O)Oc1ccccc1C(=O)OCOC(=O)CCCCC(CO[N+](=O)[O-])O[N+](=O)[O-]` (centres undefined), the Activity in the data set with Serum was 9.8%; in the data set with Aorta [1], “Dose-dependent effect”; in the data set on Platelet it was “Dose-dependent effect”; with Aorta [7], under 50%. For the same compound, the remaining at 3 h, 500 µM in [3] and in data set [6] was 99% each time. For the same compound, the inhibition at 300 µM in data set [4] is 36%. Also, the EC50 in the data set on Aorta [1] is 520 nM. Moreover, in data set [5], the half-life at 250 µM was under 1 min.
In the case of `O=C(O)c1ccc(OCC(CO[N+](=O)[O-])O[N+](=O)[O-])cc1` (centres undefined), the Activity result in the data set with Aorta [1] is “Dose-dependent effect”. The EC50 with Aorta [1] was 280 nM; in the data set with Aorta [2], 67000 nM.
In the case of `CC(=O)Oc1ccccc1C(=O)OCOC(=O)CCCC(CO[N+](=O)[O-])O[N+](=O)[O-]` (centres undefined), the Activity in the data set with Serum is 10.6%; with Aorta [1] it was “Dose-dependent effect”; in the data set with Platelet, “Dose-dependent effect”; in the data set on Aorta [7], under 50%. In addition, the remaining at 3 h, 500 µM in [3] and in data set [6] was 99% throughout. Also, the inhibition at 300 µM in data set [4] came out at 8.6%. Also, the EC50 in the data set with Aorta [1] is 390 nM. For the same compound, in data set [5], the half-life at 250 µM was under 1 min.
For `O=C(O)c1ccc(SCC(CO[N+](=O)[O-])O[N+](=O)[O-])cc1` (centres undefined), in the data set on Aorta [1], the Activity entry was “Dose-dependent effect” and the EC50 stood at 270 nM. In addition, the EC50 in the data set on Aorta [2] came out at 56000 nM.

These data come from ChEMBL document CHEMBL1151960, “(Nitrooxyacyloxy)methyl esters of aspirin as novel nitric oxide releasing aspirins” (J Med Chem, 2009).
